Rows were chosen to be rich in hits. Some 3.2% of all compounds tested hit in one or more screens of this group.
UBC13 inh = inhibitors of human UBC13 polyubiquitin chain formation. P61088. TR-FRET. actives 0.47% (n = 330,000). AID 485273. inhibition, % at 20 µM; in the data active = inhibition above about 45%, passing the limit was not always enough; inconclusive = no clear call, values can overlap the other calls
Target sequence (P61088 whole entry, looked up): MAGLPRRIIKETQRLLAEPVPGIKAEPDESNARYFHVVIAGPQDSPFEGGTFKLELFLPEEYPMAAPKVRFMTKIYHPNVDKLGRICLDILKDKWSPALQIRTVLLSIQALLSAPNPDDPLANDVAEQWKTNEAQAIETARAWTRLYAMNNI
MEKK2mut PB1 HTS = signal of MEK5 binding to mutant human MEKK2 PB1 domain; bead flow cytometry, Alexa488-MEK5 binding to MEKK2 mutant; percent response, % at 10 µM; actives 0.35% (n = 290,000); AID 1530; in the data active = percent response above about 24%, passing the limit was not always enough
DSG3 Ab inh = human desmoglein-3 autoantibody binding inhibition; P32926; DSG3-coupled beads, scFv-anti-DSG3-GFP binding, flow cytometry; hits give low values; binding (percent of control), % at 10 µM; actives 0.48% (n = 310,000);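 active = binding more than 3 SD below its plate's average and above zero; inconclusive = below that plate limit but binding exactly zero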;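 note: hits lower antibody fragment binding to DSG3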
MEKK3 PB1 HTS = raises or lowers MEK5 binding to the human MEKK3 PB1 domain. binding response (% of control), % at 10 µM. bead-based flow cytometry, Alexa488-MEK5 binding to MEKK3; actives lie on both sides; 0 = blocked by unlabeled MEK5, 100 = vehicle. Q99759. actives 1.4% (n = 290,000). AID 1529;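 active = binding response more than 3 SD above or below the average of its plate-row segment, actives on both sides; inconclusive = wells at one plate position flagged as instrument error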;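 note: Alexa488 bead fluorescence after subtracting the streptavidin-only scavenger bead signal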
Target sequence (Q99759 whole entry, looked up, the tested form may be a part): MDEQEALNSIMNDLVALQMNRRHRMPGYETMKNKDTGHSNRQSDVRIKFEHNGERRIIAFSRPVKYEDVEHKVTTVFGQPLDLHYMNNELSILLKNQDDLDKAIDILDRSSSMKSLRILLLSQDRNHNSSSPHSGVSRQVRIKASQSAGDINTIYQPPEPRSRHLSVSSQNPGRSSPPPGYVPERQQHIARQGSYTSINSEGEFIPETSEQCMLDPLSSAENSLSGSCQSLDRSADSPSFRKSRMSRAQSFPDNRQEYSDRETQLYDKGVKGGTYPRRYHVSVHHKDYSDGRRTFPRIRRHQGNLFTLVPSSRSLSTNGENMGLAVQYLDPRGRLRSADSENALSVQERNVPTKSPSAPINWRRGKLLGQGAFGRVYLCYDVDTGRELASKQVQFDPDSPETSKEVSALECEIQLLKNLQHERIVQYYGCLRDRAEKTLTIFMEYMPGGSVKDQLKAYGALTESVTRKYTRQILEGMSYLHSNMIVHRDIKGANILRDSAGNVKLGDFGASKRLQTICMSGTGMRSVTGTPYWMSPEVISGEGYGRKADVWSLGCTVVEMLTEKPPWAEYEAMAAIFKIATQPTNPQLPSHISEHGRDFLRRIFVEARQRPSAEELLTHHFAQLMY
Apaf-1 inh = blocks human Apaf-1 apoptosome activity; reconstituted apoptosome caspase-3 activity, DEVD-Rh110 fluorescence; actives 0.71% (n = 330,000); O14727; inhibition, % at 20 µM; active = inhibition of at least 40% at 20 µM
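System: Apoptosome proteins | Medium: Hepes pH 7.5 with detergent and BSA | Also added: Cytochrome c trigger plus (Z-DEVD)2-Rh110 caspase-3 substrate | Incubation: 30 min compound preincubation, 50 min activation, room temperature | Detection: Rhodamine 110 fluorescence at Ex 480/Em 540 nm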
MEKK2 WT-MEK5 = raises or lowers MEK5 binding to wildtype human MEKK2 PB1 domain. Q9Y2U5. bead flow cytometry, Alexa488-MEK5 binding to MEKK2 WT; actives lie on both sides. binding response (% of control), % at 10 µM. actives 1.1% (n = 290,000). AID 1531; in the data active = binding response below about 67% or above about 130%; inconclusive = no clear call, values can overlap the other calls; inactive = in between
MEKK2wt confirm = raises or lowers MEK5 binding to wildtype human MEKK2, retest. shares compounds with MEKK3 PB1 HTS. bead flow cytometry, Alexa488-MEK5 binding to MEKK2 WT; actives lie on both sides. binding response (% of control), % at 10 µM. actives 2.4% (n = 5,900). AID 1892; in the data active = binding response below about 16% or above about 210%; inactive = in between
MEKK2mut confirm = signal of MEK5 binding to mutant human MEKK2, retest; percent response, % at 10 µM; shares compounds with MEKK3 PB1 HTS; bead flow cytometry, Alexa488-MEK5 binding to MEKK2 mutant; actives 2% (n = 5,900); in the data active = percent response mostly above about 71%, no sharp cut-off; inactive = mostly below about 38%;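 note: higher means compound restores mutant binding toward wildtype level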
MEKK3 confirm = MEKK3-MEK5 PB1 inhibition, single concentration confirmation. bead flow cytometry, Alexa488-MEK5 binding to MEKK3; hits give low values. actives 1.8% (n = 5,900). AID 1894. binding response (% of control), % at 10 µM. shares compounds with MEKK3 PB1 HTS;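 active = binding response below 72% of control, or above a set upper limit, though filed actives all read lower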;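 note: lower values mean stronger disruption of MEK5 binding to MEKK3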
Casp3 counter = inhibits human caspase-3 in UBC13 counter-screen. Recombinant caspase-3, Caspase-Glo 3/7 luminescence, 60 min. inhibition, % at 20 µM. actives 4% (n = 1,400). shares compounds with UBC13 inh;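 active = mean inhibition across replicates above about 26%, limit read from the data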
UBC13 confirm = confirmation of human UBC13 polyubiquitin inhibitors; shares compounds with UBC13 inh; UBC13 polyubiquitination, TR-FRET, biochemical; inhibition, % at 10 µM; actives 68% (n = 1,400); AID 488859; in the data active = inhibition above about 45%; inconclusive = no clear call, values can overlap the other calls
Apaf-1 inh conf = Apaf-1 inhibition, single-dose confirmed | actives 25% (n = 1,800) | inhibition, % at 20 µM | shares compounds with Apaf-1 inh | AID 504614 | reconstituted apoptosome, caspase-3 DEVD-Rh110 fluorescence;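 active = mean inhibition of at least 40% at 20 µM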
Rh110 quench = counter-screen for Apaf-1 inhibitors: fluorescence interference; AID 504615; shares compounds with Apaf-1 inh; activation (fluorescence interference), % at 20 µM; Rh110 fluorescence interference, quenched caspase reaction; 1,800 tested, under 10 active;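 active = signal rise of 40% or more at 20 µM, treated as a fluorescence artifact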
Hits are given with their value; [ ] = dose if it differs, or a comment.

How did C[C@H](CO)N1C[C@H](C)[C@@H](CN(C)Cc2cccc(F)c2)Oc2cc(-c3cccc(C#N)c3)ccc2S1(=O)=O do in these assays?
DSG3 Ab inh: inactive

How did CCCCCc1cc(=O)oc2c(C(CCN3CCCC(C)C3)c3cc(OC)c(OC)c(OC)c3)c(OC)cc(OC)c12 (stereo unspecified) do in these assays?
UBC13 inh: 67; MEKK2mut PB1 HTS: 29; DSG3 Ab inh: inactive; MEKK3 PB1 HTS: inactive; Apaf-1 inh: 60; MEKK2 WT-MEK5: 163; MEKK2wt confirm: inactive; MEKK2mut confirm: inactive; MEKK3 confirm: inactive; Casp3 counter: inactive; UBC13 confirm: inactive; Apaf-1 inh conf: inactive; Rh110 quench: inactive

What do the screens show for `COC(=O)c1c(NC(=O)c2nc3ccccc3s2)sc2c1CC(C)(C)NC2(C)C`?
UBC13 inh: 97; MEKK2mut PB1 HTS: 69; DSG3 Ab inh: inactive; MEKK3 PB1 HTS: inactive; Apaf-1 inh: 58; MEKK2 WT-MEK5: 210; MEKK2wt confirm: inactive; MEKK2mut confirm: inactive; MEKK3 confirm: inactive; Casp3 counter: inactive; UBC13 confirm: 87; Apaf-1 inh conf: inactive; Rh110 quench: inactive

Results for Cc1ccc2oc(C(=O)NCc3ncc(C)[nH]3)c(C)c2c1 ?
UBC13 inh: inactive; MEKK2mut PB1 HTS: inactive; DSG3 Ab inh: inactive; MEKK3 PB1 HTS: inactive; Apaf-1 inh: inactive; MEKK2 WT-MEK5: inactive

Results for CSc1ccccc1C(=O)OCC(=O)Nc1cccnc1Cl ?
UBC13 inh: inactive; DSG3 Ab inh: inactive; Apaf-1 inh: inactive

How did O=C(O)COc1ccccc1Cc1ccccc1 do in these assays?
UBC13 inh: inactive; MEKK2mut PB1 HTS: inactive; DSG3 Ab inh: inactive; MEKK3 PB1 HTS: inactive; Apaf-1 inh: inactive; MEKK2 WT-MEK5: inactive

How did COC(=O)c1ccc2[nH]c(CO)c(-c3ccccc3)c2c1 do in these assays?
UBC13 inh: inactive; MEKK2mut PB1 HTS: inactive; DSG3 Ab inh: inactive; MEKK3 PB1 HTS: inactive; Apaf-1 inh: inactive; MEKK2 WT-MEK5: inactive

What do the screens show for `Cc1ccc(S(=O)(=O)NCc2ccc3c(c2)cc(C)n3C)cc1`?
UBC13 inh: inactive; MEKK2mut PB1 HTS: inactive; DSG3 Ab inh: 71; MEKK3 PB1 HTS: 71[inhibitor]; Apaf-1 inh: 51; MEKK2 WT-MEK5: 51[inhibitor]; MEKK2wt confirm: inactive; MEKK2mut confirm: inactive; MEKK3 confirm: inactive; Apaf-1 inh conf: inactive; Rh110 quench: inactive

What do the screens show for `Cc1onc(-c2ccccc2)c1C(=O)Nc1ccc(Cl)c(S(=O)(=O)N2CCOCC2)c1`?
UBC13 inh: inactive; DSG3 Ab inh: inactive; Apaf-1 inh: inactive

How did COc1ccc(-c2cn3c(C)c(C(=O)Nc4ccncc4)sc3n2)cc1 do in these assays?
UBC13 inh: inactive; MEKK2mut PB1 HTS: inactive; DSG3 Ab inh: inactive; MEKK3 PB1 HTS: inactive; Apaf-1 inh: inactive; MEKK2 WT-MEK5: inactive

How did CCCCCc1ccc(OCCCC[n+]2ccccc2)c(CCCCC)c1 do in these assays?
UBC13 inh: 59; MEKK2mut PB1 HTS: inactive; DSG3 Ab inh: inactive; MEKK3 PB1 HTS: inactive; Apaf-1 inh: 59; MEKK2 WT-MEK5: 164; MEKK2wt confirm: inactive; MEKK2mut confirm: inactive; MEKK3 confirm: inactive; Casp3 counter: inactive; UBC13 confirm: 84; Apaf-1 inh conf: inactive; Rh110 quench: inactive

How did O=C(NCCCN1CCc2ccccc2C1)C1CCN(c2nnc(-n3cccc3)s2)CC1 do in these assays?
UBC13 inh: inactive; MEKK2mut PB1 HTS: 55; DSG3 Ab inh: inactive; MEKK3 PB1 HTS: inactive; Apaf-1 inh: 51; MEKK2 WT-MEK5: 219; MEKK2wt confirm: inactive; MEKK2mut confirm: inactive; MEKK3 confirm: inactive; Apaf-1 inh conf: inactive; Rh110 quench: inactive

Results for CNCCCC1c2ccccc2C=Cc2ccccc21 ?
UBC13 inh: inactive; MEKK2mut PB1 HTS: inactive; DSG3 Ab inh: inactive; MEKK3 PB1 HTS: inactive; Apaf-1 inh: inactive; MEKK2 WT-MEK5: inactive

Results for CCNc1nc(CN2CCOCC2)nc2sc3c(c12)CCC3 ?
UBC13 inh: inactive; MEKK2mut PB1 HTS: inactive; DSG3 Ab inh: inactive; MEKK3 PB1 HTS: inactive; Apaf-1 inh: inactive; MEKK2 WT-MEK5: inactive

Results for CCCCCCCNC(=O)C1(CC2CC(c3ccccc3)=NO2)CCNCC1 (stereo unspecified) ?
UBC13 inh: inactive; DSG3 Ab inh: inactive; Apaf-1 inh: inactive

How did CCCNCc1cc(Br)ccc1OCC(=O)NCCc1ccccc1 do in these assays?
UBC13 inh: inactive; MEKK2mut PB1 HTS: inactive; DSG3 Ab inh: inactive; MEKK3 PB1 HTS: inactive; Apaf-1 inh: inactive; MEKK2 WT-MEK5: inactive

Results for O=C1C=C(c2ccccc2)CO1 ?
DSG3 Ab inh: inactive

How did COc1ccc(CC(=O)NNC(=O)c2ccc(Br)o2)cc1 do in these assays?
UBC13 inh: inactive; MEKK2mut PB1 HTS: inactive; MEKK3 PB1 HTS: inactive; Apaf-1 inh: inactive; MEKK2 WT-MEK5: inactive

What do the screens show for `CCCCn1c(N)c(N(CC(C)C)C(=O)C(C)SCc2nc3sc(C)c(C)c3c(=O)[nH]2)c(=O)[nH]c1=O` (stereo unspecified)?
UBC13 inh: inactive; DSG3 Ab inh: inactive; Apaf-1 inh: inactive

Results for Cc1ccc(C(=O)NCC(=O)OCC(=O)NC2CCS(=O)(=O)C2)cc1C (stereo unspecified) ?
UBC13 inh: inactive; MEKK2mut PB1 HTS: inactive; DSG3 Ab inh: inactive; MEKK3 PB1 HTS: inactive; Apaf-1 inh: inactive; MEKK2 WT-MEK5: inactive

What do the screens show for `O=C(Cc1ccc(Br)cc1)N1CCN(C(=O)c2ccco2)CC1`?
UBC13 inh: inactive; MEKK2mut PB1 HTS: inactive; DSG3 Ab inh: inactive; MEKK3 PB1 HTS: inactive; Apaf-1 inh: inactive; MEKK2 WT-MEK5: inactive

What do the screens show for `CCC(C)(C)c1ccc(OCCCC[n+]2ccccc2)c(C(C)(C)CC)c1`?
UBC13 inh: 66; MEKK2mut PB1 HTS: inactive; DSG3 Ab inh: inactive; MEKK3 PB1 HTS: inactive; Apaf-1 inh: 51; MEKK2 WT-MEK5: 185; MEKK2wt confirm: inactive; MEKK2mut confirm: inactive; MEKK3 confirm: inactive; Casp3 counter: inactive; UBC13 confirm: 98; Apaf-1 inh conf: inactive; Rh110 quench: inactive

Source: PubChem BioAssay
